These results are taken from PMC9231628 (Proceedings of the National Academy of Sciences of the …, 2022).

The test system of one data set is monarch butterflies. To be noted: cited from earlier work.
The target in another data set is monarch Na+/K+-ATPase (Danaus plexippus, UniProt K0G7C4). To be noted: monarch enzyme; cited from earlier work.
Another data set has as its system Oncopeltus fasciatus. The experiment in a line: Laboratory rearing on A. syriaca seeds: sequestration of seed cardenolides. The data set is classed as in vivo. To be noted: bugs reared on A. syriaca seeds from Ithaca, NY. The procedure, abridged: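 Field-collected Oncopeltus (Ithaca, NY) reared on a pooled A. syriaca seed lot for fewer than five generations. Whole adults and seeds, 50 mg ground freeze-dried each, extracted in methanol with 20 µg digitoxin internal standard. Analysed by C18 HPLC-UV (acetonitrile/water gradient, 218 nm), with cardenolides taken as peaks with a 214–222 nm maximum. Quantified by peak area against digitoxin on a dry-mass basis; HRMS for identification.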

The test system of a further data set is Oncopeltus Na+/K+-ATPase. The experiment in a line: Na+/K+-ATPase inhibition assay, Oncopeltus neural enzyme. It is filed as biochemical, Oncopeltus fasciatus. To be noted: from Fig. 3. The procedure, abridged:
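Neural-tissue enzyme; stocks in 20% DMSO/H₂O (5 mM, or 1 mM for one test compound). Six-point 1/10 dilution series, diluted 1:5 into Tris-buffered ATP, NaCl, KCl, MgCl₂ plus enzyme; 37 °C, 20 min, shaking. Stopped with 10% SDS; Pi by Taussky–Shorr at 700 nm. Background: 10 mM ouabain, no KCl. IC50 from four-parameter logistic mixed model; ratios use monarch enzyme or ouabain IC50s.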

monarch Na+/K+-ATPase, sequence (K0G7C4 1-1009): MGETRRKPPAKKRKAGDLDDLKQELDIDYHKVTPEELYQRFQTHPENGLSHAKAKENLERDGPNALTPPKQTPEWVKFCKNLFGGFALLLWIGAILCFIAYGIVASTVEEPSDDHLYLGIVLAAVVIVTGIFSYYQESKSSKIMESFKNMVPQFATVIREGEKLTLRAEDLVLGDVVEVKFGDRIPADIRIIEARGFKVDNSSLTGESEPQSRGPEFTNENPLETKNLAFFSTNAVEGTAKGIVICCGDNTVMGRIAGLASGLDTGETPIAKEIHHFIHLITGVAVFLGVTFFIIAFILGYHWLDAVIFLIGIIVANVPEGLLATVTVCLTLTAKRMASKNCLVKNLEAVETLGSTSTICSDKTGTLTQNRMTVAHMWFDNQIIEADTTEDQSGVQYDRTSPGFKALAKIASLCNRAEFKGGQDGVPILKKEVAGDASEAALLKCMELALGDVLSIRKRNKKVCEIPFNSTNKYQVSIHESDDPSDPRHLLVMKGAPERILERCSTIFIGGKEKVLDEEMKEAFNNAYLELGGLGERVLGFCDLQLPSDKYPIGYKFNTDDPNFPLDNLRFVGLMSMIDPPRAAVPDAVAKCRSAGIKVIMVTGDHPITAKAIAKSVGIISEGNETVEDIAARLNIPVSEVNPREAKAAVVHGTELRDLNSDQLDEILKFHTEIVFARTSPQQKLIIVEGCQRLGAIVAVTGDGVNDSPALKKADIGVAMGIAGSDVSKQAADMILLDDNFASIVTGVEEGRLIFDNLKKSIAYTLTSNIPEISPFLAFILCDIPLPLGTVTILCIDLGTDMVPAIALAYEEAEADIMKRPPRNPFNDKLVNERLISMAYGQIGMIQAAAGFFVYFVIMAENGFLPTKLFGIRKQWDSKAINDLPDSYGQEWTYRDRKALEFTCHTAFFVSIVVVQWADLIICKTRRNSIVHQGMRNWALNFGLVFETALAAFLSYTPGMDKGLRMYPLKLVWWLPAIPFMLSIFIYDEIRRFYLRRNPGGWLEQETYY

As a reminder, the IC50 is the concentration that gives 50% inhibition. For the compound `C[C@@H]1C[C@@]2(NCCS2)[C@]2(O)O[C@@H]3C[C@@]4(C=O)[C@@H](CC[C@@H]5[C@@H]4CC[C@]4(C)[C@@H](C6=CC(=O)OC6)CC[C@]54O)C[C@H]3O[C@@H]2O1` [Voruscharin, voruscharin], the “effect on monarch growth” value with monarch butterflies was “negatively impacts monarch growth”. Also, at monarch Na+/K+-ATPase, the IC50 is 2 µM.

As for Aspecioside A, the “share of the total cardenolides in bugs” value in the data set on Oncopeltus fasciatus is on record as 33%.

In the case of `C[C@@H]1O[C@@H](O[C@H]2C[C@@H](O)[C@]3(CO)[C@H]4[C@H](O)C[C@]5(C)[C@@H](C6=CC(=O)OC6)CC[C@]5(O)[C@@H]4CC[C@]3(O)C2)[C@H](O)[C@H](O)[C@H]1O` [Ouabain, ouabain], in the data set on Oncopeltus Na+/K+-ATPase, the “advantage (tolerance) of Oncopeltus enzyme over monarchs” value was determined as 2 fold.
